Source: ChEMBL document CHEMBL4689842, “EUbOPEN Chemogenomics Library wave 1” (2021)

System: U2OS
Test: Multiplex assay against U2OS
Assay type: toxicity, cell-based
Conditions: human
Procedure, shortened: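 Live cells were stained at seeding with Hoechst33342, BioTracker Green Microtubule Cytoskeleton Dye, MitoTracker Red and Annexin V Alexa Fluor 680. Following compound addition, they were imaged on a CQ1 microscope at 37°C and 5% CO2 and gated by CellPathfinder machine learning into Hoechst high-intensity objects or normal cells, with normal cells split into healthy, pyknosed or fragmented nuclei and pyknosed cells into mitotic or apoptotic. Tubulin, mitochondrial-mass and membrane-permeability phenotypes are per cents of healthy-nucleus cells.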

[1] = 12 h, 1 µM, compound concentration 1 uM, replicate 1
[2] = 12 h, 1 µM, compound concentration 1 uM, replicate 2
[3] = 12 h, 10 µM, compound concentration 10 uM, replicate 1
[4] = 12 h, 10 µM, compound concentration 10 uM, replicate 2
[5] = 24 h, 1 µM, compound concentration 1 uM, replicate 1
[6] = 24 h, 1 µM, compound concentration 1 uM, replicate 2
[7] = 24 h, 10 µM, compound concentration 10 uM, replicate 1
[8] = 24 h, 10 µM, compound concentration 10 uM, replicate 2
[9] = 48 h, 1 µM, compound concentration 1 uM, replicate 1
[10] = 48 h, 1 µM, compound concentration 1 uM, replicate 2
[11] = 48 h, 10 µM, compound concentration 10 uM, replicate 1
[12] = 48 h, 10 µM, compound concentration 10 uM, replicate 2

Compound: CCC(=O)O[C@]1(C(=O)SCF)[C@H](C)C[C@H]2[C@@H]3C[C@H](F)C4=CC(=O)C=C[C@]4(C)[C@@]3(F)[C@@H](O)C[C@@]21C [FLUTICASONE PROPIONATE]
- Population Apoptotic (%) [1]: 35%
- Population Fragmented Nuclei (%) [1]: 8%
- Population Healthy Nuclei (%) [1]: 81%
- Population Hoechst High Intensity Objects (%) [1]: 5%
- Population Membrane Permeable-Phenotype (%) [1]: 7%
- Population Mitochondria Different-Phenotype (%) [1]: 7%
- Population Mitotic Cells (%) [1]: 64%
- Population Normal (%) [1]: 94%
- Population Pyknosed Nuclei (%) [1]: 9%
- Population Tubulin-Different-Phenotype (%) [1]: 10%
- Total Cell Count [1]: 182
- Population Apoptotic (%) [2]: 71%
- Population Fragmented Nuclei (%) [2]: 4%
- Population Healthy Nuclei (%) [2]: 78%
- Population Hoechst High Intensity Objects (%) [2]: 12%
- Population Membrane Permeable-Phenotype (%) [2]: 3%
- Population Mitochondria Different-Phenotype (%) [2]: 9%
- Population Mitotic Cells (%) [2]: 28%
- Population Normal (%) [2]: 87%
- Population Pyknosed Nuclei (%) [2]: 16%
- Population Tubulin-Different-Phenotype (%) [2]: 9%
- Total Cell Count [2]: 68
- Population Apoptotic (%) [3]: 53%
- Population Fragmented Nuclei (%) [3]: 14%
- Population Healthy Nuclei (%) [3]: 72%
- Population Hoechst High Intensity Objects (%) [3]: 9%
- Population Membrane Permeable-Phenotype (%) [3]: 22%
- Population Mitochondria Different-Phenotype (%) [3]: 47%
- Population Mitotic Cells (%) [3]: 46%
- Population Normal (%) [3]: 90%
- Population Pyknosed Nuclei (%) [3]: 13%
- Population Tubulin-Different-Phenotype (%) [3]: 48%
- Total Cell Count [3]: 155
- Population Apoptotic (%) [4]: 28%
- Population Fragmented Nuclei (%) [4]: 8%
- Population Healthy Nuclei (%) [4]: 81%
- Population Hoechst High Intensity Objects (%) [4]: 8%
- Population Membrane Permeable-Phenotype (%) [4]: 3%
- Population Mitochondria Different-Phenotype (%) [4]: 37%
- Population Mitotic Cells (%) [4]: 71%
- Population Normal (%) [4]: 92%
- Population Pyknosed Nuclei (%) [4]: 10%
- Population Tubulin-Different-Phenotype (%) [4]: 35%
- Total Cell Count [4]: 48
- Population Apoptotic (%) [5]: 37%
- Population Fragmented Nuclei (%) [5]: 4%
- Population Healthy Nuclei (%) [5]: 86%
- Population Hoechst High Intensity Objects (%) [5]: 3%
- Population Membrane Permeable-Phenotype (%) [5]: 6%
- Population Mitochondria Different-Phenotype (%) [5]: 5%
- Population Mitotic Cells (%) [5]: 62%
- Population Normal (%) [5]: 96%
- Population Pyknosed Nuclei (%) [5]: 8%
- Population Tubulin-Different-Phenotype (%) [5]: 6%
- Total Cell Count [5]: 230
- Population Apoptotic (%) [6]: 16%
- Population Fragmented Nuclei (%) [6]: 3%
- Population Healthy Nuclei (%) [6]: 84%
- Population Hoechst High Intensity Objects (%) [6]: 11%
- Population Membrane Permeable-Phenotype (%) [6]: 11%
- Population Mitochondria Different-Phenotype (%) [6]: 11%
- Population Mitotic Cells (%) [6]: 83%
- Population Normal (%) [6]: 88%
- Population Pyknosed Nuclei (%) [6]: 11%
- Population Tubulin-Different-Phenotype (%) [6]: 20%
- Total Cell Count [6]: 78
- Population Apoptotic (%) [7]: 53%
- Population Fragmented Nuclei (%) [7]: 17%
- Population Healthy Nuclei (%) [7]: 61%
- Population Hoechst High Intensity Objects (%) [7]: 9%
- Population Membrane Permeable-Phenotype (%) [7]: 43%
- Population Mitochondria Different-Phenotype (%) [7]: 24%
- Population Mitotic Cells (%) [7]: 46%
- Population Normal (%) [7]: 90%
- Population Pyknosed Nuclei (%) [7]: 21%
- Population Tubulin-Different-Phenotype (%) [7]: 41%
- Total Cell Count [7]: 189
- Population Apoptotic (%) [8]: 58%
- Population Fragmented Nuclei (%) [8]: 5%
- Population Healthy Nuclei (%) [8]: 78%
- Population Hoechst High Intensity Objects (%) [8]: 8%
- Population Membrane Permeable-Phenotype (%) [8]: 6%
- Population Mitochondria Different-Phenotype (%) [8]: 31%
- Population Mitotic Cells (%) [8]: 41%
- Population Normal (%) [8]: 91%
- Population Pyknosed Nuclei (%) [8]: 16%
- Population Tubulin-Different-Phenotype (%) [8]: 25%
- Total Cell Count [8]: 59
- Population Apoptotic (%) [9]: 53%
- Population Fragmented Nuclei (%) [9]: 4%
- Population Healthy Nuclei (%) [9]: 89%
- Population Hoechst High Intensity Objects (%) [9]: 2%
- Population Membrane Permeable-Phenotype (%) [9]: 5%
- Population Mitochondria Different-Phenotype (%) [9]: 10%
- Population Mitotic Cells (%) [9]: 46%
- Population Normal (%) [9]: 97%
- Population Tubulin-Different-Phenotype (%) [9]: 8%
- Total Cell Count [9]: 304
- Population Apoptotic (%) [10]: 20%
- Population Fragmented Nuclei (%) [10]: 1%
- Population Healthy Nuclei (%) [10]: 93%
- Population Hoechst High Intensity Objects (%) [10]: 8%
- Population Membrane Permeable-Phenotype (%) [10]: 8%
- Population Mitochondria Different-Phenotype (%) [10]: 12%
- Population Mitotic Cells (%) [10]: 80%
- Population Normal (%) [10]: 91%
- Population Pyknosed Nuclei (%) [10]: 5%
- Population Tubulin-Different-Phenotype (%) [10]: 19%
- Total Cell Count [10]: 113
- Population Apoptotic (%) [11]: 72%
- Population Fragmented Nuclei (%) [11]: 13%
- Population Healthy Nuclei (%) [11]: 67%
- Population Hoechst High Intensity Objects (%) [11]: 6%
- Population Membrane Permeable-Phenotype (%) [11]: 42%
- Population Mitochondria Different-Phenotype (%) [11]: 18%
- Population Mitotic Cells (%) [11]: 27%
- Population Normal (%) [11]: 93%
- Population Pyknosed Nuclei (%) [11]: 19%
- Population Tubulin-Different-Phenotype (%) [11]: 38%
- Total Cell Count [11]: 260
- Population Apoptotic (%) [12]: 45%
- Population Fragmented Nuclei (%) [12]: 4%
- Population Healthy Nuclei (%) [12]: 85%
- Population Hoechst High Intensity Objects (%) [12]: 3%
- Population Membrane Permeable-Phenotype (%) [12]: 11%
- Population Mitochondria Different-Phenotype (%) [12]: 14%
- Population Mitotic Cells (%) [12]: 54%
- Population Normal (%) [12]: 96%
- Population Pyknosed Nuclei (%) [12]: 11%
- Population Tubulin-Different-Phenotype (%) [12]: 22%
- Total Cell Count [12]: 101
